{"data": "Experimental data from different studies", "target": "Receptor-interacting serine/threonine-protein kinase 2 (RIPK2, Homo sapiens, UniProt O43353)", "note": "Each line is one published result; the experiments were not run side by side."}
{"Structure (SMILES)": "COc1cc(Nc2cnc(C#N)c(O[C@H](C)CN(C)C)n2)ncc1-c1cnn(C)c1", "observed": "enzyme activity", "action": "inhibitor", "method": "radiometric", "concentration": "10 µM", "measurement": "remaining activity", "value": "71%"}
{"Structure (SMILES)": "CCCS(=O)(=O)Nc1ccc(F)c(C(=O)c2c[nH]c3ncc(-c4ccc(Cl)cc4)cc23)c1F", "observed": "enzyme activity", "action": "inhibitor", "concentration": "1 µM", "measurement": "inhibition", "value": "< 10%"}
{"Structure (SMILES)": "CC(C)(C)c1nc(-c2cccc(NS(=O)(=O)c3c(F)cccc3F)c2F)c(-c2ccnc(N)n2)s1", "observed": "enzyme activity", "action": "inhibitor", "method": "radiometric", "concentration": "1 µM", "measurement": "remaining activity", "value": "5%"}
{"Structure (SMILES)": "CCCOc1ccc([C@H]2[C@H](C(=O)O)[C@@H](c3ccc4c(c3)OCO4)CN2CC(=O)Nc2c(CC)cccc2CC)cc1", "observed": "cell-free assay", "method": "competition with immobilised ligand", "concentration": "1 µM", "measurement": "remaining binding", "value": "100%"}
{"Structure (SMILES)": "CCCOc1ccc(OC)c(F)c1C(=O)c1ccc(C(=O)N[C@@H]2CNC[C@H]2NC(=O)c2ccc3[nH]ncc3c2)cc1", "observed": "enzyme activity", "action": "inhibitor", "concentration": "10 µM", "measurement": "remaining activity", "value": "91%"}
{"Structure (SMILES)": "Oc1ccc(-c2nc(-c3ccncc3)c(-c3ccc(F)cc3)[nH]2)cc1", "observed": "cell-free assay", "concentration": "0.5 µM", "measurement": "remaining signal", "value": "46.8%"}
{"Structure (SMILES)": "COc1cc(-c2cn(C3CCc4ccccc4N(CC(F)(F)F)C3=O)nn2)ccc1-n1ccc(C)n1 (centres unmarked)", "observed": "cell-free assay", "method": "competition with immobilised ligand", "concentration": "1 µM", "measurement": "remaining binding", "value": "93%"}
{"Structure (SMILES)": "Cc1ccc(C(=O)NCc2ccsc2)cc1C#Cc1cn(C(C)C)c2ncnc(N)c12", "observed": "enzyme activity", "action": "inhibitor", "concentration": "1 µM", "measurement": "activity vs control", "value": "14%"}
{"Structure (SMILES)": "Cc1sc(C(=O)NC2COC2)cc1-n1cc(NC(=O)Nc2c(F)cccc2Cl)cn1", "observed": "enzyme activity", "action": "inhibitor", "concentration": "10 µM", "measurement": "remaining activity", "value": "89.3%"}
{"Structure (SMILES)": "FC(F)c1nc2ccccc2n1-c1nc(N2CCOCC2)nc(N2CCOCC2)n1", "observed": "enzyme activity", "action": "inhibitor", "concentration": "10 µM", "measurement": "remaining activity", "value": "89%"}
{"Structure (SMILES)": "CN1CCN(c2cnc3c(C4CCN(C(=O)c5ccc(OC(F)(F)F)cc5N)CC4)ncnc3c2)CC1", "observed": "cell-free assay", "method": "competition with immobilised ligand", "concentration": "1 µM", "measurement": "remaining binding", "value": "100%"}
{"Structure (SMILES)": "CN1CC(Oc2cnc(C#N)cc2-c2ccn3nc(NC(=O)C4CC4)cc3c2)C1", "observed": "enzyme activity", "action": "inhibitor", "concentration": "1 µM", "measurement": "inhibition", "value": "81%"}
{"Structure (SMILES)": "CC(=O)N1CCC(c2ccc(C(=O)NC(=N)N)cc2C(F)(F)F)CC1", "observed": "cell-free assay", "method": "competition with immobilised ligand", "concentration": "1 µM", "measurement": "remaining binding", "value": "100%"}
{"Structure (SMILES)": "Cn1cnc(Br)c1C1=CN(c2ncnc3[nH]cnc23)CCS1", "observed": "enzyme activity", "action": "inhibitor", "method": "radiometric", "concentration": "2 µM", "measurement": "inhibition", "value": "34%"}
{"Structure (SMILES)": "CCN(CC)CCNC(=O)c1c(C)[nH]c(/C=C2\\C(=O)Nc3ccc(F)cc32)c1C", "observed": "enzyme activity", "action": "inhibitor", "concentration": "10 µM", "measurement": "inhibition", "value": "24%"}
{"Structure (SMILES)": "Nc1ncnc2occ(-c3ccc(NC(=O)Nc4cc(C(F)(F)F)ccc4F)cc3)c12", "observed": "cell-free assay", "action": "inhibitor", "concentration": "20 µM", "measurement": "remaining signal", "value": "4.2%"}
{"Structure (SMILES)": "COc1cc(/C=C/C(=O)CC(=O)/C=C/c2ccc(O)c(OC)c2)ccc1O", "observed": "enzyme activity", "action": "inhibitor", "concentration": "1 µM", "measurement": "activity vs control", "value": "16%"}
{"Structure (SMILES)": "CNCc1ccc(-c2cc(-c3nc(-c4ccc(S(=O)(=O)C(C)C)cc4)cnc3N)on2)cc1", "observed": "enzyme activity", "action": "inhibitor", "concentration": "0.4 µM", "measurement": "inhibition", "value": "6%"}
{"Structure (SMILES)": "F[C@@H]1CCN(c2nccc(-c3cnn4ncccc34)n2)C1", "observed": "binding", "concentration": "1 µM", "measurement": "remaining binding", "value": "100%"}
{"Structure (SMILES)": "O=C1NC(=O)c2cc(Nc3ccc(F)cc3)c(Nc3ccc(F)cc3)cc21", "observed": "cell-free assay", "concentration": "0.5 µM", "measurement": "remaining signal", "value": "95%"}
{"Structure (SMILES)": "C[C@H](c1ccc(F)cc1)N(Cc1cccc(C(=O)O)c1)C(=O)c1cnc2ccccc2c1", "observed": "cell-free assay", "method": "competition with immobilised ligand", "concentration": "1 µM", "measurement": "remaining binding", "value": "82%"}
{"Structure (SMILES)": "N#CCCc1ccc2c(c1)-c1[nH]c3ccc([N+](=O)[O-])cc3c1CC(=O)N2", "observed": "cell-free assay", "concentration": "0.5 µM", "measurement": "remaining signal", "value": "21.5%"}
{"Structure (SMILES)": "FC(F)(F)Oc1cccc(-c2cnc3ccc(-c4ccncc4)nn23)c1", "observed": "enzyme activity", "action": "inhibitor", "method": "radiometric", "concentration": "5 µM", "measurement": "activity vs control", "value": "22%"}
{"Structure (SMILES)": "O=C(O)[C@H]1[C@H](Cn2nnc3ccccc3c2=O)CC[C@@H]1C(=O)c1ccc(OCCC2CCOCC2)cc1", "observed": "cell-free assay", "method": "competition with immobilised ligand", "concentration": "1 µM", "measurement": "remaining binding", "value": "100%"}
{"Structure (SMILES)": "C[C@@H]1CCN(C(=O)CC#N)C[C@@H]1N(C)c1ncnc2[nH]ccc12", "observed": "cell-free assay", "action": "inhibitor", "concentration": "0.5 µM", "measurement": "remaining signal", "value": "113%"}
{"Structure (SMILES)": "CCS(=O)(=O)c1cc2cc(C[C@](O)(CC(C)(C)c3ccc(F)cc3C(N)=O)C(F)(F)F)[nH]c2cn1", "observed": "cell-free assay", "method": "competition with immobilised ligand", "concentration": "1 µM", "measurement": "remaining binding", "value": "67%"}
{"Structure (SMILES)": "COc1cc(Cl)c(C(=O)N[C@@H](CN[C@H]2CC[C@@H](N)CC2)Cc2ccc(C#N)cc2)cc1-c1ccc(CN[C@H](C)c2ccc(C)cc2)o1", "observed": "enzyme activity", "action": "inhibitor", "concentration": "1 µM", "measurement": "remaining activity", "value": "100%"}
{"Structure (SMILES)": "C[C@@H]1CN(c2cc(-c3n[nH]c4ccc(OC5(C)CC5)cc34)ncn2)C[C@H](C)O1", "observed": "cell-free assay", "method": "competition with immobilised ligand", "concentration": "0.1 µM", "measurement": "remaining binding", "value": "100%"}
{"Structure (SMILES)": "Cc1ccc(NC(=O)c2ccc(C)c(C(F)(F)F)c2)cc1C#Cc1nn(C2CCC(O)CC2)c2ncnc(N)c12 (centres unmarked)", "observed": "cell-free assay", "concentration": "10 µM", "measurement": "remaining signal", "value": "21%"}
